The source of these data is article PMC5774476 (Drug Design, Development and Therapy, 2018).

Like-named read-outs stand apart in the source and are kept apart here.

The test system of data set [1] is WiDR cells. The data set can be described thus: MTT cytotoxicity assay on WiDR colorectal cancer cells. Format: cell-based. The following applies: for IC50: Homo sapiens, WiDr, 24 h; for SI (selectivity index): ratio of IC50 in Vero versus that in WiDR cells, selective if >3. The essentials: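 WiDR cells grown in RPMI 1640 with 0.1 mg/mL streptomycin (5% CO2, 37°C); confluent cells seeded 1×10^4/well for 24 h, then exposed 24 h to test compound (1% DMSO solution diluted in medium) at 3.906–500 µg/mL. MTT 4 h, formazan dissolved overnight in 10% SDS/0.01 N HCl, A595. Viability vs untreated and cell-free controls; IC50 by probit, mean of three experiments; SI = Vero IC50/WiDR IC50.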

For data set [2] the following is noted: IC50 slightly higher than that of chloroquine; cited from earlier work.

Regarding `COc1cccc2c1C(=O)c1c(O)c3c(c(O)c1C2=O)C[C@@](O)(C(=O)CO)C[C@@H]3O[C@H]1C[C@H](N)[C@H](O)[C@H](C)O1` [Doxorubicin, doxorubicin, reference compound], the IC50 in data set [1] (read-out: IC50 (µM) WiDR) was 3.04 ± 0.184 µM; in data set [1] (read-out: IC50 (µg/mL) WiDR), 1.65 ± 0.19 µg/mL. Also, the “SI (selectivity index)” value in data set [1] is on record as 49.38.

For `O=c1c2ccc(O)cc2oc2c(O)c(O)ccc12` [Compound 5, 3,4,6-trihydroxyxanthone], the results for the IC50 in data set [1] (read-out: IC50 (µM) WiDR) and in data set [1] (read-out: IC50 (µg/mL) WiDR) were 37.8 ± 10.6 µM and 9.23 ± 2.58 µg/mL, respectively. In data set [1] (WiDR cell line), the “cytotoxicity category (CSIR criteria)” value is “moderate (moderate (6.25 µg/mL < mean IC50 <15 µg/mL))”. In addition, the “cytotoxic activity (in words)” value in data set [1] (WiDR cells, MTT) is “exhibited cytotoxic activity”. Moreover, the “SI (selectivity index)” value in data set [1] is listed as 66.39; in data set [1] (listed as compound 5), 66.40. In addition, the antimalarial activity entry in data set [2] is on record as “good antimalarial activity”.
